{
  "source": "ChEMBL document CHEMBL3853294",
  "about": "“Design, synthesis and biological evaluation of novel HSP70 inhibitors: N, N'-disubstituted thiourea derivatives” (Eur J Med Chem, 2016)",
  "data": [
    {"species_on_record": "Homo sapiens", "assay": "Inhibition of HSP70 in human BT/LapR1.0 cells assessed as potentiation of 1 uM of lapatinib-induced growth inhibition after 72 hrs by measuring coefficient of drug interaction by cell titer-glo based luminescence assay", "conditions": "not given", "values": [
      {"smiles": "CC(C)(C)C(NC(=O)/C=C/c1ccccc1)NC(=S)NC1CCCCC1", "note": "(stereo unspecified)", "Activity": "< 1"},
      {"smiles": "COc1ccc(NC(=S)NC(NC(=O)/C=C/c2cc(OC)c(OC)c(OC)c2)C(C)C)cc1", "note": "(stereo unspecified)", "Activity": "< 1"},
      {"smiles": "Cc1ccccc1NC(=S)NC(NC(=O)/C=C/c1ccccc1)C1CC1", "note": "(stereo unspecified)", "Activity": "< 1"},
      {"smiles": "CC(C)CC(NC(=O)/C=C/c1ccccc1)NC(=S)Nc1ccccc1", "note": "(stereo unspecified)", "Activity": "< 1"},
      {"smiles": "COc1cc(/C=C/C(=O)NC(NC(=O)Nc2ccccn2)C(C)C)cc(OC)c1OC", "note": "(stereo unspecified)", "Activity": "< 1"},
      {"smiles": "COc1cc(/C=C/C(=O)NC(NC(=S)Nc2cccnc2)C(C)(C)C)cc(OC)c1OC", "note": "(stereo unspecified)", "Activity": "< 1"},
      {"smiles": "Cc1ccccc1NC(=S)NC(CC(C)(C)C)NC(=O)/C=C/c1ccccc1", "note": "(stereo unspecified)", "Activity": 0.79},
      {"smiles": "COc1cc(/C=C/C(=O)NC(CC(C)C)NC(=S)Nc2cccnc2)cc(OC)c1OC", "note": "(stereo unspecified)", "Activity": "< 1"}
    ]},
    {"molecular_target": "Chaperone protein DnaK (Escherichia coli) (UniProt P0A6Y8)", "assay": "Inhibition of Escherichia coli DnaK ATPase activity at 200 uM incubated on shaker for 10 mins followed by 30 mins incubation by malachite green reagent based colorimetric assay", "conditions": "not given", "units": {"inhibition": "%"}, "values": [
      {"smiles": "CC(C)(C)C(NC(=O)/C=C/c1ccccc1)NC(=S)NC1CCCCC1", "note": "(stereo unspecified)", "inhibition": "< 20"},
      {"smiles": "COc1ccc(NC(=S)NC(NC(=O)/C=C/c2cc(OC)c(OC)c(OC)c2)C(C)C)cc1", "note": "(stereo unspecified)", "inhibition": "< 20"},
      {"smiles": "Cc1ccccc1NC(=S)NC(NC(=O)/C=C/c1ccccc1)C1CC1", "note": "(stereo unspecified)", "inhibition": 65.4},
      {"smiles": "CC(C)CC(NC(=O)/C=C/c1ccccc1)NC(=S)Nc1ccccc1", "note": "(stereo unspecified)", "inhibition": "< 20"},
      {"smiles": "COc1cc(/C=C/C(=O)NC(NC(=O)Nc2ccccn2)C(C)C)cc(OC)c1OC", "note": "(stereo unspecified)", "inhibition": "< 20"},
      {"smiles": "COc1cc(/C=C/C(=O)NC(NC(=S)Nc2cccnc2)C(C)(C)C)cc(OC)c1OC", "note": "(stereo unspecified)", "inhibition": "< 20"},
      {"smiles": "Cc1ccccc1NC(=S)NC(CC(C)(C)C)NC(=O)/C=C/c1ccccc1", "note": "(stereo unspecified)", "inhibition": 41},
      {"smiles": "COc1cc(/C=C/C(=O)NC(CC(C)C)NC(=S)Nc2cccnc2)cc(OC)c1OC", "note": "(stereo unspecified)", "inhibition": 38.5}
    ]},
    {"species_on_record": "Homo sapiens", "assay": "Inhibition of HSP70 in human BT/LapR1.0 cells assessed as potentiation of 1 uM of lapatinib-induced growth inhibition at 10 uM after 72 hrs by cell titer-glo based luminescence assay", "conditions": "not given", "summary_of_the_method": "(§1)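 Cells were trypsinised and seeded at 5000 cells/well, then cultured 24 h at 37 °C. Compound was added at 10 µM, alone or with 1 µM lapatinib, and incubated 72 h at 37 °C. CellTiter-Glo reagent was added at a volume equal to the medium, followed by 3 min shaking and 10 min at room temperature. Luminescence (ATP) was read and normalised to the blank control group.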", "units": {"growth inhibition (GI)": "%"}, "values": [
      {"smiles": "CC(C)(C)C(NC(=O)/C=C/c1ccccc1)NC(=S)NC1CCCCC1", "note": "(stereo unspecified)", "growth inhibition (GI)": 47.2},
      {"smiles": "COc1ccc(NC(=S)NC(NC(=O)/C=C/c2cc(OC)c(OC)c(OC)c2)C(C)C)cc1", "note": "(stereo unspecified)", "growth inhibition (GI)": 23.4},
      {"smiles": "Cc1ccccc1NC(=S)NC(NC(=O)/C=C/c1ccccc1)C1CC1", "note": "(stereo unspecified)", "growth inhibition (GI)": 20},
      {"smiles": "CC(C)CC(NC(=O)/C=C/c1ccccc1)NC(=S)Nc1ccccc1", "note": "(stereo unspecified)", "growth inhibition (GI)": 36.9},
      {"smiles": "COc1cc(/C=C/C(=O)NC(NC(=O)Nc2ccccn2)C(C)C)cc(OC)c1OC", "note": "(stereo unspecified)", "growth inhibition (GI)": 57.6},
      {"smiles": "COc1cc(/C=C/C(=O)NC(NC(=S)Nc2cccnc2)C(C)(C)C)cc(OC)c1OC", "note": "(stereo unspecified)", "growth inhibition (GI)": 56},
      {"smiles": "Cc1ccccc1NC(=S)NC(CC(C)(C)C)NC(=O)/C=C/c1ccccc1", "note": "(stereo unspecified)", "growth inhibition (GI)": 41},
      {"smiles": "COc1cc(/C=C/C(=O)NC(CC(C)C)NC(=S)Nc2cccnc2)cc(OC)c1OC", "note": "(stereo unspecified)", "growth inhibition (GI)": 54.2}
    ]},
    {"system": "not listed separately", "assay": "Growth inhibition of human BT474 cells at 10 uM after 72 hrs by cell titer-glo based luminescence assay", "parameters": "species or system BT-474", "conditions": "read-out: GI", "summary_of_the_method": "as §1", "units": {"inhibition at 72 h, 10 µM": "%"}, "values": [
      {"smiles": "CC(C)(C)C(NC(=O)/C=C/c1ccccc1)NC(=S)NC1CCCCC1", "note": "(stereo unspecified)", "inhibition at 72 h, 10 µM": 13},
      {"smiles": "COc1ccc(NC(=S)NC(NC(=O)/C=C/c2cc(OC)c(OC)c(OC)c2)C(C)C)cc1", "note": "(stereo unspecified)", "inhibition at 72 h, 10 µM": 11.5},
      {"smiles": "Cc1ccccc1NC(=S)NC(NC(=O)/C=C/c1ccccc1)C1CC1", "note": "(stereo unspecified)", "inhibition at 72 h, 10 µM": 6},
      {"smiles": "CC(C)CC(NC(=O)/C=C/c1ccccc1)NC(=S)Nc1ccccc1", "note": "(stereo unspecified)", "inhibition at 72 h, 10 µM": 17.7},
      {"smiles": "COc1cc(/C=C/C(=O)NC(NC(=O)Nc2ccccn2)C(C)C)cc(OC)c1OC", "note": "(stereo unspecified)", "inhibition at 72 h, 10 µM": 12.4},
      {"smiles": "COc1cc(/C=C/C(=O)NC(NC(=S)Nc2cccnc2)C(C)(C)C)cc(OC)c1OC", "note": "(stereo unspecified)", "inhibition at 72 h, 10 µM": 10.3},
      {"smiles": "Cc1ccccc1NC(=S)NC(CC(C)(C)C)NC(=O)/C=C/c1ccccc1", "note": "(stereo unspecified)", "inhibition at 72 h, 10 µM": 18.2},
      {"smiles": "COc1cc(/C=C/C(=O)NC(CC(C)C)NC(=S)Nc2cccnc2)cc(OC)c1OC", "note": "(stereo unspecified)", "inhibition at 72 h, 10 µM": 9.2}
    ]},
    {"system": "BT-474", "assay": "Potentiation of lapatinib-induced growth inhibition of human BT474 cells assessed as coefficient of drug interaction after 72 hrs by cell titer-glo based luminescence assay", "format": "functional", "conditions": "not given", "values": [
      {"smiles": "CC(C)(C)C(NC(=O)/C=C/c1ccccc1)NC(=S)NC1CCCCC1", "note": "(stereo unspecified)", "Activity": 0.77},
      {"smiles": "COc1ccc(NC(=S)NC(NC(=O)/C=C/c2cc(OC)c(OC)c(OC)c2)C(C)C)cc1", "note": "(stereo unspecified)", "Activity": "<1"},
      {"smiles": "Cc1ccccc1NC(=S)NC(NC(=O)/C=C/c1ccccc1)C1CC1", "note": "(stereo unspecified)", "Activity": "<1"},
      {"smiles": "CC(C)CC(NC(=O)/C=C/c1ccccc1)NC(=S)Nc1ccccc1", "note": "(stereo unspecified)", "Activity": 0.86},
      {"smiles": "COc1cc(/C=C/C(=O)NC(NC(=O)Nc2ccccn2)C(C)C)cc(OC)c1OC", "note": "(stereo unspecified)", "Activity": "<1"},
      {"smiles": "COc1cc(/C=C/C(=O)NC(NC(=S)Nc2cccnc2)C(C)(C)C)cc(OC)c1OC", "note": "(stereo unspecified)", "Activity": "<1"},
      {"smiles": "Cc1ccccc1NC(=S)NC(CC(C)(C)C)NC(=O)/C=C/c1ccccc1", "note": "(stereo unspecified)", "Activity": 0.74},
      {"smiles": "COc1cc(/C=C/C(=O)NC(CC(C)C)NC(=S)Nc2cccnc2)cc(OC)c1OC", "note": "(stereo unspecified)", "Activity": "<1"}
    ]},
    {"system": "BT-474", "assay": "Potentiation of lapatinib-induced growth inhibition of human BT474 cells at 10 uM after 72 hrs by cell titer-glo based luminescence assay", "format": "functional", "conditions": "BT-474, 72 h, read-out: GI", "summary_of_the_method": "as §1", "units": {"inhibition of growth at 10 µM": "%"}, "values": [
      {"smiles": "CC(C)(C)C(NC(=O)/C=C/c1ccccc1)NC(=S)NC1CCCCC1", "note": "(stereo unspecified)", "inhibition of growth at 10 µM": 85.2},
      {"smiles": "COc1ccc(NC(=S)NC(NC(=O)/C=C/c2cc(OC)c(OC)c(OC)c2)C(C)C)cc1", "note": "(stereo unspecified)", "inhibition of growth at 10 µM": 78.5},
      {"smiles": "Cc1ccccc1NC(=S)NC(NC(=O)/C=C/c1ccccc1)C1CC1", "note": "(stereo unspecified)", "inhibition of growth at 10 µM": 78.6},
      {"smiles": "CC(C)CC(NC(=O)/C=C/c1ccccc1)NC(=S)Nc1ccccc1", "note": "(stereo unspecified)", "inhibition of growth at 10 µM": 85},
      {"smiles": "COc1cc(/C=C/C(=O)NC(NC(=O)Nc2ccccn2)C(C)C)cc(OC)c1OC", "note": "(stereo unspecified)", "inhibition of growth at 10 µM": 86.2},
      {"smiles": "COc1cc(/C=C/C(=O)NC(NC(=S)Nc2cccnc2)C(C)(C)C)cc(OC)c1OC", "note": "(stereo unspecified)", "inhibition of growth at 10 µM": 84.7},
      {"smiles": "Cc1ccccc1NC(=S)NC(CC(C)(C)C)NC(=O)/C=C/c1ccccc1", "note": "(stereo unspecified)", "inhibition of growth at 10 µM": 84.2},
      {"smiles": "COc1cc(/C=C/C(=O)NC(CC(C)C)NC(=S)Nc2cccnc2)cc(OC)c1OC", "note": "(stereo unspecified)", "inhibition of growth at 10 µM": 79.1}
    ]},
    {"system": "not listed separately", "assay": "Growth inhibition of human BT/LapR1.0 cells at 10 uM after 72 hrs by cell titer-glo based luminescence assay", "conditions": "read-out: GI", "summary_of_the_method": "as §1", "units": {"inhibition at 72 h, 10 µM": "%"}, "values": [
      {"smiles": "CC(C)(C)C(NC(=O)/C=C/c1ccccc1)NC(=S)NC1CCCCC1", "note": "(stereo unspecified)", "inhibition at 72 h, 10 µM": 34.3},
      {"smiles": "COc1ccc(NC(=S)NC(NC(=O)/C=C/c2cc(OC)c(OC)c(OC)c2)C(C)C)cc1", "note": "(stereo unspecified)", "inhibition at 72 h, 10 µM": 15.4},
      {"smiles": "Cc1ccccc1NC(=S)NC(NC(=O)/C=C/c1ccccc1)C1CC1", "note": "(stereo unspecified)", "inhibition at 72 h, 10 µM": 8.7},
      {"smiles": "CC(C)CC(NC(=O)/C=C/c1ccccc1)NC(=S)Nc1ccccc1", "note": "(stereo unspecified)", "inhibition at 72 h, 10 µM": 13.6},
      {"smiles": "COc1cc(/C=C/C(=O)NC(NC(=O)Nc2ccccn2)C(C)C)cc(OC)c1OC", "note": "(stereo unspecified)", "inhibition at 72 h, 10 µM": 18.2},
      {"smiles": "COc1cc(/C=C/C(=O)NC(NC(=S)Nc2cccnc2)C(C)(C)C)cc(OC)c1OC", "note": "(stereo unspecified)", "inhibition at 72 h, 10 µM": 16},
      {"smiles": "Cc1ccccc1NC(=S)NC(CC(C)(C)C)NC(=O)/C=C/c1ccccc1", "note": "(stereo unspecified)", "inhibition at 72 h, 10 µM": 18.9},
      {"smiles": "COc1cc(/C=C/C(=O)NC(CC(C)C)NC(=S)Nc2cccnc2)cc(OC)c1OC", "note": "(stereo unspecified)", "inhibition at 72 h, 10 µM": 10.5}
    ]}
  ]
}
